According to paper PMC6249066 (Journal of medicinal chemistry, 2018):

Experiments:
[1] = system: patients with relapsed or refractory multiple myeloma; conditions: cited from earlier work
[2] = system: peripheral blood derived mononuclear cells (PBMCs); experiment: Cell viability in PBMCs from healthy individuals; format: cell-based; conditions: PBMCs from healthy individuals
SEM cells [3] = experiment: Proliferation assay; format: cell-based; conditions: at IC50 or 2x IC50 concentrations
Outline: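 SEM cells (RPMI1640, 10% FCS, 37°C, 5% CO2) treated with test compound. Viable cells counted every 24 h by trypan blue exclusion on an automated cell counter.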

human HDAC2 = human HDAC2 (Homo sapiens, UniProt Q92769); experiment: HDAC IC50 profiling, fluorescence-based assay; format: biochemical; conditions: result in words
[4] = system: primary BCP-ALL cells derived from four therapy-refractory patients; format: cell-based; conditions: Homo sapiens, read-out: IC50 values, range over four patients
[5] = system: caspase-like proteasome activity; experiment: Cell-based Proteasome-Glo caspase-like assay
Outline: (§1)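 Cell-based Proteasome-Glo kits: a luminogenic peptide substrate is cleaved by the proteasome to aminoluciferin, which Ultra-Glo luciferase consumes to give luminescence proportional to the corresponding protease activity. Luminescence read on a plate reader.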

SEM cells [6] = experiment: CFU assay; format: cell-based; conditions: 48 h exposure, colonies counted after 14 days
Outline: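 SEM cells pretreated with test compound or control in liquid medium, then seeded in semisolid methylcellulose-based medium that also contains the compound or control. Colonies counted after 14 days.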

[7] = Cell viability in PBMCs from healthy individuals; format: cell-based; conditions: human
human HDAC1 = human HDAC1 (Homo sapiens, UniProt Q13547); experiment: HDAC IC50 profiling, fluorescence-based assay; format: biochemical; conditions: result in words
[8] = system: acetyl-α-tubulin, acetyl-Histone H3, PARP in HL-60, SEM and SUP-B15r cells; experiment: Western blotting of cell lysates; format: cell-based; conditions: 24 h
Outline: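 HL-60 and SEM cells (RPMI1640, 10% FCS, 37°C, 5% CO2) and TKI-resistant SUP-B15r cells (McCoy's 5A, 20% FCS) exposed to test compound or reference HDAC/proteasome inhibitors for 24 h. Lysates immunoblotted for acetyl-α-tubulin, acetyl-histone H3, PARP and GAPDH.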

[9] = system: aggresome accumulation in SEM cells; experiment: Aggresome detection assay; format: cell-based; conditions: 18 h, at inhibitory concentration
Outline: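 SEM cells (RPMI1640, 10% FCS, 37°C, 5% CO2) exposed to test compound 18 h, then stained for aggresomes and DNA with a Proteostat aggresome detection kit. Imaged by fluorescence microscopy (63X objective), or analysed by FACS, where the aggresome propensity factor is derived from relative mean fluorescence intensity.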

SEM cells [10] = experiment: Cell cycle analysis; format: cell-based; conditions: 48 h, dose dependent
Outline: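 SEM cells (RPMI1640, 10% FCS, 37°C, 5% CO2) exposed to test compound for 48 h, then permeabilised. DNA stained with propidium iodide and cell cycle distribution read by FACS.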

human HDAC3 = human HDAC3 (Homo sapiens, UniProt O15379); experiment: HDAC IC50 profiling, fluorescence-based assay; format: biochemical; conditions: result in words
[11] = system: trypsin-like proteasome activity; experiment: Cell-based Proteasome-Glo trypsin-like assay
Outline: as §1

Chain of human HDAC1 (Q13547 whole entry): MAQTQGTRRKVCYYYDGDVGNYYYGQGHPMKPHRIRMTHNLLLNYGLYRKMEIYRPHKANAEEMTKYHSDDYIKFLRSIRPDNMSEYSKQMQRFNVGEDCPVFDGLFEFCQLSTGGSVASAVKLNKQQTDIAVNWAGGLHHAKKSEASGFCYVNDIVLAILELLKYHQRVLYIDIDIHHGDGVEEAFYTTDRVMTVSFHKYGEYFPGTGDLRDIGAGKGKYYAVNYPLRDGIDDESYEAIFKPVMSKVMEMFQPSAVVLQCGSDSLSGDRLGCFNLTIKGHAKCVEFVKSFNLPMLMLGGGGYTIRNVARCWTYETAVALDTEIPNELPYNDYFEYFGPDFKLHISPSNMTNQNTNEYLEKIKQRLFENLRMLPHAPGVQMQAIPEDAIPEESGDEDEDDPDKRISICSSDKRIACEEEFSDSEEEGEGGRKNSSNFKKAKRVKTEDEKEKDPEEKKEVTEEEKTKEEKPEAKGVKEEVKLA
Chain of human HDAC2 (Q92769 whole entry): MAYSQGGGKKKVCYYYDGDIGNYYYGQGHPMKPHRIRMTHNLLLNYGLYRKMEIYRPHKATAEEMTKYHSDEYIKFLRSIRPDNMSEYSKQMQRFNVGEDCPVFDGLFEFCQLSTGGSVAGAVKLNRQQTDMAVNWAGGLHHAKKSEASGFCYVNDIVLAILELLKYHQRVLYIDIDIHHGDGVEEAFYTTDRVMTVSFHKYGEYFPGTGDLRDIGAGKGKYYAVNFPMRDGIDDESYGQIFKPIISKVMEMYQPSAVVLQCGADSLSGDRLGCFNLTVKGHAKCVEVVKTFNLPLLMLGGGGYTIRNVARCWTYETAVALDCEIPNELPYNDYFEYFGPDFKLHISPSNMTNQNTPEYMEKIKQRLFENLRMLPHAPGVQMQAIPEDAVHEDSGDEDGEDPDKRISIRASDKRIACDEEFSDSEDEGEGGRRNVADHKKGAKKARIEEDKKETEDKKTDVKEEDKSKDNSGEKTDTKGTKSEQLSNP
Chain of human HDAC3 (O15379 whole entry): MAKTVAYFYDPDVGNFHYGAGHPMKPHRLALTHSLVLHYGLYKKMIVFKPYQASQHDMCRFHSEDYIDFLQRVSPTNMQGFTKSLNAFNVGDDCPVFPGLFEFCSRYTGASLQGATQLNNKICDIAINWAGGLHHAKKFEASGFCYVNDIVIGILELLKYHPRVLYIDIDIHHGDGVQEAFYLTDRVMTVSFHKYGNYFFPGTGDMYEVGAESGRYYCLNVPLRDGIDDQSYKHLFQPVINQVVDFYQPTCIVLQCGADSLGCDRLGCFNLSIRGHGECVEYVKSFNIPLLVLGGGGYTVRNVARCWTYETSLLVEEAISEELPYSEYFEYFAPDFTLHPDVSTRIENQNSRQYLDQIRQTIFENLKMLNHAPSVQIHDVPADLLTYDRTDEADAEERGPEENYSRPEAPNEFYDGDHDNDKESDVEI
Chain of human HDAC3 (Q9Y618 395-489 partner limits assumed): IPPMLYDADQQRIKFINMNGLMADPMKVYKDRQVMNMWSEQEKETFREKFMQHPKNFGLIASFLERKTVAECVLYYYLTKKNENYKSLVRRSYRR

activity against HDAC2 (human HDAC2)	IC50 [4]	activity against HDAC1 (human HDAC1)	activity against HDAC3 (human HDAC3)	SMILES	response rate ([1]; ricolinostat in combination with bortezomib and dexamethasone)	toxicity and clinical responses as single agent ([1]; single agent)	IC50 against PBMCs, concentration range in words [2]	proliferation of SEM cells (SEM cells [3])	inhibition of caspase-like proteasome activity [5]	colony forming capacity (SEM cells [6])	IC50 at 72 h [7]	expression of cleaved PARP (marker of apoptosis) [8]	expression of acetyl-α tubulin and acetyl-histone H3 ([8]; compared to bortezomib)	aggresome accumulation [9]	cell cycle effect (SEM cells [10])	inhibition of trypsin-like proteasome activity [11]
–	–	–	–	O=C(CCCCCCNC(=O)c1cnc(N(c2ccccc2)c2ccccc2)nc1)NO [Ricolinostat]	37%	neither significant toxicity nor clinical responses	single-digit micromolar	–	–	–	–	–	–	–	–	–
low activity	1.51 to 5.23 µM	low activity	low activity	C[C@H](NC(=O)[C@H](CC(=O)NCC(C)(C)C)NC(=O)c1ccc(C(=O)NO)cc1)C(=O)NCc1ccccc1 [RTS-V5, N^1-((S)-1-(((S)-1-(Benzylamino)-1-oxopropan-2-yl)amino)-4-(neopentylamino)-1,4-dioxobutan-2-yl)-N^4-hydroxyterephthalamide]	–	–	–	significantly inhibited	unable to inhibit	significantly reduced	> 25 µM	upregulated	enhanced the expression	significantly blocked	arrested in S phase	unable to inhibit
–	–	–	–	CC(C)C[C@H](NC(=O)[C@H](Cc1ccccc1)NC(=O)c1cnccn1)B(O)O [bortezomib]	–	–	submicromolar	–	–	–	–	–	–	–	–	–
